Results from different studies.
Compare with care: the assays were run in different laboratories.
Organism: Pseudomonas aeruginosa
Effect on: microbial growth

SMILES | method | strain | time | setting | MIC
CC(C)Oc1c(NC(=O)c2ccc(NC(=O)[C@H](CC(N)=O)NC(=O)c3ccc(NC(=O)c4ccc(C#N)cc4)cc3)cc2)ccc(C(=O)O)c1O | – | PA14 | – | – | > 64 mg/L
CC1(C)SC2C(NC(=O)C(NC(=O)C3=C(O)C4CCCN4C3=O)c3ccccc3)C(=O)N2C1C(=O)O (centres unmarked) | – | – | – | – | 50 mg/L
Cc1ccc(C)n1-c1ccc(-c2nnc(S)s2)cc1 | broth dilution | ATCC10145 | 18 h | – | 2 mg/L
Fc1ccc(-c2nc3ccccc3n2Cc2ccccc2)cc1 | broth dilution | ATCC27853 | – | – | 128 mg/L
CC(C)Oc1c(NC(=O)c2ccc(NC(=O)[C@H](CC(N)=O)NC(=O)c3ccc(NC(=O)CCc4ccc(C#N)cc4)cc3)cc2)ccc(C(=O)Nc2ccc(C(=O)O)cc2)c1O | – | PA14 | – | – | > 64 mg/L
Brc1cccc(NCc2ccc(Oc3ccccn3)cc2)c1 | – | – | – | – | > 50 mg/L
C[C@@H](O)[C@H]1C(=O)N2C(C(=O)O)=C(S[C@@H]3CN[C@H](C(=O)N(C)C)C3)[C@H](C)[C@H]12 | – | – | – | – | 1.3 µM
CN(C)[C@@H]1C(O)=C(C(N)=O)C(=O)[C@@]2(O)C(O)=C3C(=O)c4c(cnc(-c5ccccc5)c4O)C[C@H]3C[C@@H]12.Cl.Cl | broth dilution | ATCC27853 | – | – | > 32 mg/L
Cc1c(CN(C)C(=O)/C=C/c2cnc3c(c2)CC(NC(=O)OC(C)(C)C)C(=O)N3)oc2ccccc12 (centres unmarked) | broth dilution | PA01 | – | – | > 32 mg/L
Cn1c(SCc2ccc(Cl)cc2)nnc1-c1cncc(C#Cc2ccccc2)c1 | – | – | – | – | ≥ 20 mg/L
CN(C)[C@@H]1C(O)=C(C(N)=O)C(=O)[C@@]2(O)C(O)=C3C(=O)c4c(cc5ccc(-c6cccnc6)cc5c4O)C[C@H]3C[C@@H]12 | broth dilution | ATCC27853 | – | – | 32 mg/L
O=c1cc(-c2ccc(O)c(O)c2)oc2cc(O)cc(O)c12 | broth dilution | PAO1 | – | – | 256 mg/L
CC(C)Oc1c(NC(=O)c2ccc(NC(=O)[C@H](CC(N)=O)NC(=O)c3ccc(NC(=O)c4ccc(C#N)cc4)cc3)cc2)ccc(C(=O)NC2CCNCC2)c1O | – | PA14 | – | – | > 64 mg/L
CN(C)c1cc(CNCC(C)(C)C)c(O)c2c1C[C@H]1C[C@H]3[C@H](N(C)C)C(O)=C(C(N)=O)C(=O)[C@@]3(O)C(O)=C1C2=O | broth dilution | ATCC27853 | – | – | > 32 mg/L
O=C(Nc1ccc2c(c1)OC(F)(F)O2)Nc1ccc(Cl)c(C(F)(F)F)c1 | – | DSM19882 | – | – | > 100 µM
C/C(=C\c1ccc(O)cc1)C(=O)Nc1ccc(C(=O)N[C@@H](CC(N)=O)C(=O)Nc2ccc(C(=O)Nc3ccc(C(=O)Nc4ccc(C(=O)O)cc4)c(O)c3OC(C)C)cc2)cc1 | – | PA14 | – | – | 1 mg/L
C[C@H]1[C@H](NC(=O)/C(=N\OC(C)(C)C(=O)O)c2csc(N)n2)C(=O)N1S(=O)(=O)O | agar dilution | ATCC27 | – | – | 4 mg/L
CC(C)Oc1c(NC(=O)c2ccc(NC(=O)[C@H](CC(N)=O)NC(=O)c3ccc(NC(=O)c4ccc(NC(N)=O)cc4)cc3)cc2)ccc(C(=O)Nc2ccc(C(=O)O)cc2)c1O | – | PA14 | – | – | > 64 mg/L
Cc1ccc2nc(-c3ccc(Cl)cc3)n(Cc3ccccc3Cl)c2c1 | broth dilution | ATCC27853 | – | – | 512 mg/L
CC(C)Oc1c(NC(=O)c2ccc(NC(=O)[C@H](CC(N)=O)NC(=O)c3ccc(NC(=O)c4ccc(C#N)cc4)cc3)cc2)ccc(C(=O)N[C@@H]2CONC2=O)c1O | – | PA14 | – | – | > 64 mg/L
O=C1NN=C(N=Cc2ccc(O)cc2O)C1=NNn1c(-c2ccccc2)nc2ccccc2c1=O | broth dilution | – | 24 h | – | 53.5 µM
CC1(C)S[C@@H]2[C@H](NC(=O)[C@H](N)c3ccccc3)C(=O)N2[C@H]1C(=O)O | – | – | – | – | > 200 mg/L
COc1c(C)c(OS(=O)(=O)c2ccc3ccccc3c2)c(C)c(OS(=O)(=O)c2ccc3ccccc3c2)c1C(=O)/C=C/c1ccccc1 | broth dilution | ATCC27853 | – | – | 5000 mg/L
Cc1ccccc1NCc1ccc(Oc2ccccn2)cc1 | – | – | – | – | > 50 mg/L
CC1=NN(CNc2ccc(C(=O)O)cc2)C(=O)C1=NNn1c(-c2ccccc2)nc2ccccc2c1=O | broth dilution | – | 24 h | – | 50.5 µM

SMILES | method | strain | time | setting | MIC
NC[C@@H]1CN[C@H](CNC(=O)c2cc3ccc(-c4ccc(F)cc4)cc3[nH]2)C1 | broth dilution | PAO1 | – | – | 25 mg/L
CCCc1nc(Cl)c2c(c1O)C(=O)C1=C(O)[C@]3(O)C(=O)C(C(N)=O)=C(O)[C@@H](N(C)C)[C@@H]3C[C@@H]1C2.Cl | broth dilution | ATCC27853 | – | – | > 32 mg/L
O=c1cc(-c2ccc(O)cc2)oc2cc(O)cc(O)c12 | broth dilution | PAO1 | – | – | 128 mg/L
CC[C@H]1OC(=O)[C@H](C)[C@@H](O[C@H]2C[C@@](C)(OC)[C@@H](O)[C@H](C)O2)[C@H](C)[C@@H](O[C@@H]2O[C@H](C)C[C@H](N(C)C)[C@H]2O)[C@](C)(O)C[C@@H](C)CN(C)[C@H](C)[C@@H](O)[C@]1(C)O | broth dilution | – | – | – | 100 mg/L
CC1(C)SC2C(NC(=O)C(NC(=O)C3=C(O)C(Cc4ccsc4)NC3=O)c3ccccc3)C(=O)N2C1C(=O)O (centres unmarked) | – | – | – | – | 25 mg/L
Cc1ccc(C)n1-c1ccc(C(=O)NNC=O)cc1 | broth dilution | ATCC10145 | 18 h | – | 125 mg/L
CCCCCCC/C=C/C(=O)N1C(=O)/C(=C(\O)c2ccncc2)C(=O)C1CC(C)C (centres unmarked) | – | PA01 | – | – | > 200 mg/L
CC(C)Oc1c(NC(=O)c2ccc(NC(=O)[C@H](CC(N)=O)NC(=O)c3ccc(NC(=O)C(C)Oc4ccccc4)cc3)cc2)ccc(C(=O)Nc2ccc(C(=O)O)cc2)c1O (some centres unmarked) | – | PA14 | – | – | > 64 mg/L
O=[N+]([O-])c1ccc(-c2nc3cccc(O)c3[nH]2)o1 | broth dilution | ATCC27853 | – | – | > 64 mg/L
N=C(N)NN=Cc1ccc(OC/C=C\COc2ccc(C=NNC(=N)N)cc2)cc1 | – | PA14 | 16 h | – | ≤ 51 mg/L
CN(C)c1c2c(c(O)c3cc(F)ccc13)C(=O)C1=C(O)[C@]3(O)C(=O)C(C(N)=O)=C(O)[C@@H](N(C)C)[C@@H]3C[C@@H]1C2 | broth dilution | ATCC27853 | – | – | > 32 mg/L
CCCCCCC/C=C/C(=O)N1C(=O)/C(=C(\O)c2ccc(OCOCCOC)cc2)C(=O)C1CC(C)C (centres unmarked) | – | PA01 | – | – | > 200 mg/L
Fc1ccc(NCc2ccc(Oc3ccccn3)cc2)cc1 | – | – | – | – | > 12.5 mg/L
CCCCCCC/C=C/C(=O)N1C(=O)/C(=C(\O)c2ccccc2)C(=O)C1CC(C)C (centres unmarked) | – | PA01 | – | – | > 200 mg/L
O=C(CCCCCC[P+](c1ccccc1)(c1ccccc1)c1ccccc1)Nc1cc(O)c(O)c(O)c1.[Br-] | broth dilution | ATCC27853 | 18 h | – | > 32 mg/L
CCCCCC(=O)Oc1c(C)c(O)c(C(=O)/C=C/c2ccccc2)c(OC)c1C | broth dilution | ATCC27853 | – | – | 5000 mg/L
CN(C)C1CN(Cc2ccc3cc4c(c(O)c3c2)C(=O)C2=C(O)[C@]3(O)C(=O)C(C(N)=O)=C(O)[C@@H](N(C)C)[C@@H]3C[C@@H]2C4)C1 | broth dilution | ATCC27853 | – | – | 32 mg/L
CC(C)CNc1nc(Cl)c2c(c1O)C(=O)C1=C(O)[C@]3(O)C(=O)C(C(N)=O)=C(O)[C@@H](N(C)C)[C@@H]3C[C@@H]1C2.Cl.Cl.Cl | broth dilution | ATCC27853 | – | – | > 32 mg/L
CC1(C)S[C@@H]2[C@H](NC(=O)C(C(=O)O)c3ccccc3)C(=O)N2[C@H]1C(=O)O (some centres unmarked) | broth dilution | – | – | clinical isolate | > 200 µM
O=C(CCCCCCCCCC[P+](c1ccccc1)(c1ccccc1)c1ccccc1)Nc1ccc(O)c(O)c1.[Br-] | broth dilution | ATCC27853 | 18 h | – | > 32 mg/L
CN(C)[C@@H]1C(O)=C(C(N)=O)C(=O)[C@@]2(O)C(O)=C3C(=O)c4c(O)c(NCC(C)(C)CN5CCCC5)nc(Cl)c4C[C@H]3C[C@@H]12.Cl | broth dilution | ATCC27853 | – | – | 32 mg/L
O=C(O)c1cn(C2CC2)c2cc(N3CCNCC3)c(F)cc2c1=O | broth dilution | ATCC10145 | 18 h | – | > 5 mg/L
CC(C)Oc1c(NC(=O)c2ccc(NC(=O)[C@H](CC(N)=O)NC(=O)c3ccc(NC(=O)c4ccc(C#N)cc4)cc3)cc2)ccc(C(=O)Nc2ccncc2)c1O | – | PA14 | – | – | > 64 mg/L
COc1c(C)c(OC(=O)c2ccc(C)cc2)c(C)c(O)c1C(=O)/C=C/c1ccccc1 | broth dilution | ATCC27853 | – | – | 5000 mg/L
C=CCn1c(-c2ccc(Cl)c(Cl)c2)nc2ccccc21 | broth dilution | ATCC27853 | – | – | 512 mg/L
